According to ChEMBL document CHEMBL1128275, “Amino-substituted 2-[2'-(dimethylamino)ethyl]-1,2-dihydro-3H- dibenz[de,h]isoquinoline-1,3-diones. Synthesis, antitumor activity, and quantitative structure--activity relationship” (J Med Chem, 1995):

Experiments:
L1210 [1] = assay: Anti-tumor activity against murine L1210 sensitive cell line by using MTT assay; format: functional, cell-based; settings: Mus musculus
L1210 [2] = assay: Antitumor activity against murine L1210 resistant cell line by using MTT assay; format: functional, cell-based; settings: Mus musculus
[3] = Cardiotoxicity was measured by using Neonatal rat heart myocyte assay; format: toxicity, tissue-based
Procedure, shortened: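 Neonatal rat heart myocytes in culture, 1 h drug exposure; cytotoxicity taken as the concentration lowering the ATP/protein ratio to 0.5, reported as IC50.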

[4] = Toxicity ratio of quotient of the IC50 in myocytes divided by the average IC50 for three tumor cell lines; format: cell-based; settings: myocytes and three tumor cell lines; read-out: Toxicity ratio
Procedure, shortened: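 Calculated ratio: myocyte IC50 (neonatal rat heart cells, 1 h exposure, ATP/protein end point) divided by the mean IC50 across A375 melanoma, OVCAR-3 ovarian and sensitive L1210 leukemia cells under continuous exposure.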

OVCAR-3 = assay: Anti-tumor activity against human OVCAR-3 ovarian cancer cell lines by using MTT assay; format: functional, cell-based
Procedure, shortened: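 Human tumor lines (A375 melanoma; OVCAR-3 ovarian carcinoma resistant to standard drugs) under continuous exposure, read by sulforhodamine B or MTT. Drugs from DMSO stocks diluted in PBS pH 7.4, 10^1–10^-5 μg/mL half-log, DMSO ≤0.1%, 37 °C, 5% CO2. MTT: 6 days then 4 h dye, A570. SRB: 8 days, TCA fixation, 0.4% SRB stain, OD 564 nm. Six wells per concentration; IC50 averaged.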

Mus musculus [5] = assay: The percent increase in life span of compound was measured against P388 Leukemia cells in mice at a dose of 4.5 mg/kg on days 1,5 and 9; format: functional
Procedure, shortened: (§1)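 Standard NCI protocol: 10^6 freshly harvested P388 cells injected ip into 10 adult male DBA/2J mice on day 0; compound given ip on days 1, 5 and 9; control group of 10 mice given tumor cells and saline on the same days. %ILS = 100 × (treated − control lifespan)/control lifespan, using group median lifespans.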

Mus musculus [6] = assay: The percent increase in life span of compound was measured against P388 Leukemia cells in mice at a dose of 10 mg/kg on days 1,5 and 9; format: functional; procedure, shortened: as §1
Mus musculus [7] = assay: The percent increase in life span of compound was measured against P388 Leukemia in mice at a dose of 15 mg/kg on days 1,5 and 9; format: functional; procedure, shortened: as §1
WiDr [8] = assay: Activity against resistant cell line of WiDr human colon tumor; format: functional, cell-based
Procedure, shortened: (§2)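 WiDr colon cells, sensitive line and a subline selected for resistance to mitoxantrone; MTT assay with continuous drug exposure. Compounds as hydrochlorides, dissolved in DMSO then serially diluted in PBS pH 7.4, 10^1–10^-5 μg/mL in half-log steps, DMSO ≤0.1% final.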

Mus musculus [9] = assay: The percent increase in life span of compound was measured against P388 Leukemia cells in mice at a dose of 1.6 mg/kg on days 1,5 and 9; format: functional; procedure, shortened: as §1
WiDr [10] = assay: Activity against sensitive cell line of WiDr human colon tumor; format: functional, cell-based; procedure, shortened: as §2
Mus musculus [11] = assay: The percent increase in life span of compound was measured against P388 Leukemia cells in mice at a dose of 5 mg/kg on days 1,5 and 9; format: functional
Mus musculus [12] = assay: The percent increase in life span of compound was measured against P388 Leukemia in mice at a dose of 10 mg/kg on days 1,5 and 9; format: functional; procedure, shortened: as §1
Mus musculus [13] = assay: The percent increase in life span of compound was measured against P388 Leukemia in mice at a dose of 8 mg/kg on days 1,5 and 9; format: functional; procedure, shortened: as §1
Mus musculus [14] = assay: The percent increase in life span of compound was measured against P388 Leukemia cells in mice at a dose of 4 mg/kg on days 1,5 and 9; format: functional; procedure, shortened: as §1

| Compound | IC50 (L1210 [1]) [nM] | IC50 (L1210 [2]) [nM] | IC50 (OVCAR-3) [nM] | Cardiotoxicity [3] [µM] | selectivity ratio [4] | ILS at 4.5 mg/kg (Mus musculus [5]) [%] | ILS at 10 mg/kg (Mus musculus [6]) [%] | ILS at 15 mg/kg (Mus musculus [7]) [%] | IC50 (WiDr [8]) [nM] | ILS at 1.6 mg/kg (Mus musculus [9]) [%] | IC50 (WiDr [10]) [nM] | ILS at 5 mg/kg (Mus musculus [11]) [%] | ILS at 10 mg/kg (Mus musculus [12]) [%] | ILS at 8 mg/kg (Mus musculus [13]) [%] | ILS at 4 mg/kg (Mus musculus [14]) [%] |
| --- | --- | --- | --- | --- | --- | --- | --- | --- | --- | --- | --- | --- | --- | --- | --- |
| COc1cccc2c1C(=O)c1c(O)c3c(c(O)c1C2=O)C[C@@](O)(C(=O)CO)C[C@@H]3O[C@H]1C[C@H](N)[C@H](O)[C@H](C)O1 [DOXORUBICIN] | 35 | 3880 | 35 | 11.064 | 181 | 113 |  |  |  |  |  |  |  |  |  |
| CN(C)CCN1C(=O)c2ccc(N)c3cc4ccccc4c(c23)C1=O | 5.4 | 27 | 68 | 1.486 | 20 |  |  |  |  |  |  |  |  |  |  |
| CN(C)CCN1C(=O)c2cccc3cc4cccc([N+](=O)[O-])c4c(c23)C1=O | 23 | 50 | 226 | 8.647 | 80 |  |  |  |  |  |  |  |  |  |  |
| CN(C)CCN1C(=O)c2cccc3cc4c([N+](=O)[O-])cccc4c(c23)C1=O | 50 | 20 | 50 | 0.65 | 14 |  |  |  |  |  |  |  |  |  |  |
| CN(C)CCN1C(=O)c2cccc3cc4c(N)cccc4c(c23)C1=O | 6780 | 6780 | 9480 | > 81.3 | > 6.7 |  |  |  |  |  |  |  |  |  |  |
| CN(C)CCN1C(=O)c2cccc3cc4cccc(N)c4c(c23)C1=O | 678 | 678 | 1760 | 27.1 | 24 |  |  |  |  |  |  |  |  |  |  |
| CN(C)CCN1C(=O)c2cccc3cc(N)cc(c23)C1=O [AMONAFIDE] |  |  |  | 48.4 | 30 |  | 45 | 88 |  |  |  |  |  |  |  |
| CN(C)CCN1C(=O)c2cccc3cc4cc(N)ccc4c(c23)C1=O | 2.7 | 16 | 14 | 0.813 | 39 |  |  |  |  |  |  |  |  |  |  |
| O=C1c2c(O)ccc(O)c2C(=O)c2c(NCCNCCO)ccc(NCCNCCO)c21 [MITOXANTRONE] | 5 | 39 | 5.8 | 7.737 | 387 |  |  |  | 1400 | 200 | 10 |  |  |  |  |
| CN(C)CCN1C(=O)c2cccc3cc4ccccc4c(c23)C1=O [AZONAFIDE] |  |  |  | 1.983 | 44 |  |  | 79 | 15 |  | 10 | 25 | 63 |  |  |
| CN(C)CCN1C(=O)c2c(N)ccc3cc4ccccc4c(c23)C1=O | 5.4 | 7.9 | 12 | 0.434 | 48 |  |  |  |  |  |  |  |  |  |  |
| CN(C)CCN1C(=O)c2cccc3cc4ccc(N)cc4c(c23)C1=O | 2.5 | 2.7 | 20 | 0.943 | 34 |  |  |  | 18 |  | 5.5 |  | 109 | 73 | 27 |

The next lines start with results.

| IC50 (L1210 [1]) [nM] | IC50 (L1210 [2]) [nM] | IC50 (OVCAR-3) [nM] | Compound | Cardiotoxicity [3] [µM] | selectivity ratio [4] | ILS at 4.5 mg/kg (Mus musculus [5]) [%] | ILS at 10 mg/kg (Mus musculus [6]) [%] | ILS at 15 mg/kg (Mus musculus [7]) [%] | IC50 (WiDr [8]) [nM] | ILS at 1.6 mg/kg (Mus musculus [9]) [%] | IC50 (WiDr [10]) [nM] | ILS at 5 mg/kg (Mus musculus [11]) [%] | ILS at 10 mg/kg (Mus musculus [12]) [%] | ILS at 8 mg/kg (Mus musculus [13]) [%] | ILS at 4 mg/kg (Mus musculus [14]) [%] |
| --- | --- | --- | --- | --- | --- | --- | --- | --- | --- | --- | --- | --- | --- | --- | --- |
| 608 | 560 | 608 | CC(=O)Nc1ccc2cc3ccccc3c3c2c1C(=O)N(CCN(C)C)C3=O | > 24.331 | > 33 |  |  |  |  |  |  |  |  |  |  |
| 200 | 200 | 150 | CN(C)CCN1C(=O)c2cccc3cc4ccc(NC(=O)C(C)(C)C)cc4c(c23)C1=O | 11.025 | 55 |  |  |  |  |  |  |  |  |  |  |
| 6.2 | 15 | 20 | CN(C)CCN1C(=O)c2cc(N)cc3cc4ccccc4c(c23)C1=O | 1.724 | 101 |  |  |  |  |  |  |  |  |  |  |
| 862 | 172 | 493 | CN(C)CCN1C(=O)c2c(NC(=O)C(C)(C)C)ccc3cc4ccccc4c(c23)C1=O | > 24.63 | > 25 |  |  |  |  |  |  |  |  |  |  |
| 49 | 219 | 49 | CC(=O)Nc1ccc2cc3cccc4c3c(c2c1)C(=O)N(CCN(C)C)C4=O | 7.786 | 120 |  |  |  | 50 |  | 9 |  |  |  |  |
| 114 | 170 | 13 | CC(=O)Nc1ccc2c3c4c(cccc4cc2c1)C(=O)N(CCN(C)C)C3=O | 0.487 | 7.7 |  |  |  |  |  |  |  |  |  |  |
| 243 | 2430 | 2430 | CC(=O)Nc1cccc2cc3cccc4c3c(c12)C(=O)N(CCN(C)C)C4=O | > 22.5 | > 13.2 |  |  |  |  |  |  |  |  |  |  |
| 487 | 487 | 730 | CC(=O)Nc1c2ccccc2c2c3c(cccc13)C(=O)N(CCN(C)C)C2=O | > 24.331 | > 37 |  |  |  |  |  |  |  |  |  |  |
| 19 | 73 | 61 | CC(=O)Nc1cc2c3c(c4ccccc4cc3c1)C(=O)N(CCN(C)C)C2=O | 0.177 | 3.5 |  |  |  |  |  |  |  |  |  |  |
| 44 | 15 | 33 | CN(C)CCN1C(=O)c2cc(NC(=O)C(C)(C)C)cc3cc4ccccc4c(c23)C1=O | 0.662 | 9.5 |  |  |  |  |  |  |  |  |  |  |
